Activity calls are given as the source filed them. The calls are words filed in the database; no cut-off is given here.
Legend:
[1] = Dose normalized AUC in Balb/c mouse at 20 mg/kg, po by LC/MS/MS analysis; format: ADME, organism-based; details: in vivo
Method in brief: (§1)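 Balb/c mice dosed 5 mg/kg i.v. and 20 mg/kg p.o. in PEG300/D5W (3:1); plasma concentration profile taken as mean of three animals; PK parameters derived from these profiles.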

[2] = molecular target: T1, Signal peptide peptidase-like 2A (Mus musculus) (UniProt Q9JJF9); test: Inhibition of SPPL2a in mouse whole blood assessed as […] in CD74/p8 NTF accumulation at 4 uM incubated for 5 hrs by flow cytometric analysis based assay; format: tissue-based
T1 sequence (whole entry): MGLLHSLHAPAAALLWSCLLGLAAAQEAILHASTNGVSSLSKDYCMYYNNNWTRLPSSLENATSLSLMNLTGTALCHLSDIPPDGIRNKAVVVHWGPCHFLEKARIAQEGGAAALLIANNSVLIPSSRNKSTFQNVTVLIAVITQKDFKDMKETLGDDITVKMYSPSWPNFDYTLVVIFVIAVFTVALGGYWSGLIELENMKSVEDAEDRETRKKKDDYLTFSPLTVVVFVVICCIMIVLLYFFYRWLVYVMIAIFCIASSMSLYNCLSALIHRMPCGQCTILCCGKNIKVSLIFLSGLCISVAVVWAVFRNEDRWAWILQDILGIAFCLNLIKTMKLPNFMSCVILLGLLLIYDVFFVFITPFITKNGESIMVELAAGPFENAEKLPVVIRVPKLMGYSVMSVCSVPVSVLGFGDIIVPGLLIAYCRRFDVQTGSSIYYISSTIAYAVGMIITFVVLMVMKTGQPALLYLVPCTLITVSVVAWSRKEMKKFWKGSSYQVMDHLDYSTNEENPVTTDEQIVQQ

[3] = Drug uptake in mouse spleen at 100 mg/kg, po measured after 4 hrs by LC/MS/MS analysis; format: ADME, organism-based; details: read-out: Drug uptake
Method in brief: (§2)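 Single oral dose of 10, 30 or 100 mg/kg in PEG300/D5W (3:1); total plasma and spleen concentrations measured at termination, 4 h post-dose; reported as means ± SEM.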

[4] = molecular target: T2, Signal peptide peptidase-like 2B (Homo sapiens, UniProt Q8TCT7); test: Inhibition of SPPL2b in human U2OS cells cotransfected with EGFP-labeled TNFalpha (1 to 76 residues)-NTF incubated for 24 hrs by Hoechst staining based Cellomics ArrayScan analysis; format: cell-based
T2 sequence (Q8TCT7 whole entry): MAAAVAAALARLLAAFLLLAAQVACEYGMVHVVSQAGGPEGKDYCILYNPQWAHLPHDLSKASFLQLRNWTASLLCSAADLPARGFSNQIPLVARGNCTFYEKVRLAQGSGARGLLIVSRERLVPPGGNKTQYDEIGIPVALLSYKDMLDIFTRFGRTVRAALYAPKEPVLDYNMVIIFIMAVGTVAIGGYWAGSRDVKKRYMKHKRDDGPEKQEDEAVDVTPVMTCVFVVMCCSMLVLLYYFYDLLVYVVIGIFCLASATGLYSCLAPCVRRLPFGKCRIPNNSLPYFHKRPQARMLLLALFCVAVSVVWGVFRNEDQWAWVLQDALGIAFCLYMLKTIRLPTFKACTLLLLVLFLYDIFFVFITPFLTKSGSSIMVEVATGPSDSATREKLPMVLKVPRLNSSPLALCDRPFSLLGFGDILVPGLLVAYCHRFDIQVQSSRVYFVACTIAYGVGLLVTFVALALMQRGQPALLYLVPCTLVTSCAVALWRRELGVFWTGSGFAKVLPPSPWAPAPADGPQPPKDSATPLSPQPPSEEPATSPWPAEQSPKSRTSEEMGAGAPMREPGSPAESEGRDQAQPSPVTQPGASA

[5] = Total plasma concentration in mouse at 100 mg/kg, po measured after 4 hrs by LC/MS/MS analysis; format: ADME, organism-based; method in brief: as §2
[6] = Half life in Balb/c mouse at 5 mg/kg, iv and 20 mg/kg, po by LC/MS/MS analysis; format: ADME, organism-based; details: in vivo; method in brief: as §1
[7] = molecular target: T3, Signal peptide peptidase-like 2A (Mus musculus, UniProt Q9JJF9); test: Inhibition of mouse SPPL2a cotransfected with EGFP-NLP-fused TNFalpha (1 to 77 residues)-NTF incubated for 24 hrs by Hoechst staining based Cellomics ArrayScan analysis
T3 sequence (Q9JJF9 whole entry): T1 sequence (whole entry)

[8] = Drug uptake in mouse spleen at 30 mg/kg, po measured after 4 hrs by LC/MS/MS analysis; format: ADME, organism-based; details: read-out: Drug uptake; method in brief: as §2
[9] = Total plasma concentration in mouse at 30 mg/kg, po measured after 4 hrs by LC/MS/MS analysis; format: ADME, organism-based; method in brief: as §2
[10] = Oral bioavailability in Balb/c mouse at 20 mg/kg by LC/MS/MS analysis; format: ADME, organism-based; details: in vivo; method in brief: as §1
[11] = Volume of distribution in Balb/c mouse at 5 mg/kg, iv and 20 mg/kg, po by LC/MS/MS analysis; format: ADME, organism-based; details: in vivo; method in brief: as §1
[12] = Drug uptake in mouse spleen at 10 mg/kg, po measured after 4 hrs by LC/MS/MS analysis; format: ADME, organism-based; details: read-out: Drug uptake; method in brief: as §2
[13] = Total plasma concentration in mouse at 10 mg/kg, po measured after 4 hrs by LC/MS/MS analysis; format: ADME, organism-based; method in brief: as §2
[14] = molecular target: Gamma-secretase; test: Inhibition of gamma-secretase (unknown origin) expressed in HEK293 cells cotransfected with Notch1-VP16-GAL4 fusion and Gal4 luciferase reporter plasmid incubated for 24 hrs by luciferase reporter gene assay luminescence assay; format: cell-based, Homo sapiens
[15] = molecular target: T3, Signal peptide peptidase-like 2A; test: Inhibition of SPPL2a in Balb/c mouse A20 cells assessed as […] in CD74/p8 NTF accumulation incubated for overnight by Western blot analysis; format: cell-based
Method in brief: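 Endogenous CD74/p8 NTF processing in mouse B cell line A20 measured by quantitative Western blot; IC50 derived.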

AUC/dose [1]: 282 nM·h
inhibition [2]: Active
concentration at 4 h [3]: 53.3 µM
IC50 [4]: 270 nM
concentration at 4 h [5]: 1.17 µM
half-life [6]: 5 h
IC50 [7]: 5 nM
concentration at 4 h [8]: 12.7 µM
concentration at 4 h [9]: 0.25 µM
bioavailability [10]: 35%
Vd [11]: 12.3 L/kg
concentration at 4 h [12]: 6 µM
concentration at 4 h [13]: 0.12 µM
IC50 [14]: 1300 nM
IC50 [15]: 150 nM
Compound: CC(C)(C)c1ccc(S(=O)(=O)N(C[C@H](O)[C@@H](N)c2ccc(OC(F)(F)F)cc2)C2CCC2)cc1
